# An excerpt weighted towards active compounds, which were near 3% of everything screened.
# SENP7 block = SENP7 protease inhibition; inhibition, % at 5 µM; 330,000 compounds, 1.5% hits; Q9BQF6; recombinant SENP7, Z-RLRGG-aminoluciferin luminescence, 40 min;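 active = inhibition above about 50% at the single test dose, limit read from the data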;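 note: plate controls were DMSO with enzyme for no effect and no enzyme buffer wells for full effect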
# UBC13 inh = inhibitors of human UBC13 polyubiquitin chain formation | inhibition, % at 20 µM | P61088 | 330,000 compounds, 0.47% hits | TR-FRET | AID 485273; in the data active = inhibition above about 45%, passing the limit was not always enough
# Target sequence (P61088 whole entry, looked up): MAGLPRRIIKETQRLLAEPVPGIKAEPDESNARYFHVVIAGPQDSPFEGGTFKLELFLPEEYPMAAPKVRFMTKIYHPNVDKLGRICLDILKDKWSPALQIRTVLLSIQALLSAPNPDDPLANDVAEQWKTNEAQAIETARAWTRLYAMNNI
# SENP6 inh = SENP6 protease inhibition | Q9GZR1 | 330,000 compounds, 1.8% hits | AID 2599 | Recombinant SENP6 catalytic domain, aminoluciferin luminescence | inhibition, % at 10 µM;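 active = inhibition above about 50% at the single tested dose, limit read from the data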;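 note: plate controls were DMSO wells with enzyme for no effect and DMSO wells lacking enzyme for full effect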
# Target sequence (Q9GZR1 628-1112 limits assumed): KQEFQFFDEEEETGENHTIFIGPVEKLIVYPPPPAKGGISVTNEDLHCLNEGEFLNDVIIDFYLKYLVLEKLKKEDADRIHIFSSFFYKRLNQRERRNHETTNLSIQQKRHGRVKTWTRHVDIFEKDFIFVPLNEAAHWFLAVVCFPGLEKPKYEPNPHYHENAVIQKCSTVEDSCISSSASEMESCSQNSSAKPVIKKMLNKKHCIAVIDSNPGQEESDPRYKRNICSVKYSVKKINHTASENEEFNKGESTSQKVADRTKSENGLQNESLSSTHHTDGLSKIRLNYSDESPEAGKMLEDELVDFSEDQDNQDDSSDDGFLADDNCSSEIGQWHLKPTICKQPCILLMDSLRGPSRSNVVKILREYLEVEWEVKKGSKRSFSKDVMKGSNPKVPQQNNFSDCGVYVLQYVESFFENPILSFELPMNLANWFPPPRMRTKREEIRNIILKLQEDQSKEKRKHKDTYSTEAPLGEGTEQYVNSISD
# SENP8 block-1 = blocks human SENP8 cleavage of Nedd8 substrate. AID 602440. 360,000 compounds, 0.64% hits. recombinant SENP8, Nedd8 substrate fluorescence. inhibition, % at 20 µM; in the data active = inhibition mostly above about 40%, no sharp cut-off; inactive = mostly below about 27%
# Apaf-1 inh = blocks human Apaf-1 apoptosome activity | 330,000 compounds, 0.71% hits | O14727 | inhibition, % at 20 µM | AID 489030 | reconstituted apoptosome caspase-3 activity, DEVD-Rh110 fluorescence; active = inhibition of at least 40% at 20 µM;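 note: plate controls were DMSO wells for no effect and DEVD-CHO caspase inhibitor wells for full effect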
#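 detection = Rh110 fluorescence intensity | test system = biochemical Apaf-1 apoptosome reconstitution | also added = cytochrome c and DEVD-Rh110 substrate | schedule = 30 min plus 50 min, RT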
# SENP8 block-2 = blocks the human protease SENP8; purified SENP8, Z-RLRGG-aminoluciferin cleavage, luminescence; inhibition, % at 10 µM; 330,000 compounds, 1.2% hits; AID 2540; in the data active = inhibition above about 50%
# SENP8 conf = human SENP8 inhibition, confirmed | Recombinant SENP8, Z-RLRGG-aminoluciferin luminescence, 60 min | inhibition, % at 12.5 µM | shares compounds with SENP7 block | 6,200 compounds, 40% hits;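 active = mean inhibition across replicates above about 50%, limit read from the data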
# SENP6 conf = confirmation of human SENP6 protease inhibitors; AID 488915; recombinant SENP6, Z-RLRGG-aminoluciferin luminescence; 6,200 compounds, 58% hits; shares compounds with SENP7 block; inhibition, % at 12.5 µM
# SENP7 conf = human SENP7 inhibition, confirmed; shares compounds with SENP7 block; recombinant SENP7, Z-RLRGG-aminoluciferin luminescence, 40 min; inhibition, % at 12.5 µM; 6,200 compounds, 69% hits
# Casp3 select = caspase-3 inhibition (SENP selectivity assay) | 6,200 compounds, 60% hits | shares compounds with SENP7 block | AID 488918 | inhibition, % at 12.5 µM | purified caspase-3, Z-DEVD-aminoluciferin luminescence, 60 min;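 active = mean inhibition above about 50%, limit read from the data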;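 note: plate controls were enzyme with DMSO for no effect and wells without caspase-3 for full effect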
# Luc interf = interferes with luciferase luminescence in SENP counter-screen. shares compounds with SENP7 block. Pre-incubated SENP8/Z-RLRGG-aminoluciferin, luciferase luminescence interference. inhibition, % at 12.5 µM. 6,200 compounds, 39% hits. AID 488919;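 active = mean inhibition above about 50% when retested at one dose, limit read from the data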;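 note: plate controls were DMSO wells with completed reaction for no effect and substrate without enzyme for full effect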
# Starred values were filed as active, the others as inactive; nt = not tested or not shown.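 Rule for the calls, unless noted: active = mean inhibition above about 50% in the one-dose retest (limit read from the data); inactive = the rest.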
SMILES,SENP7 block,UBC13 inh,SENP6 inh,SENP8 block-1,Apaf-1 inh,SENP8 block-2,SENP8 conf,SENP6 conf,SENP7 conf,Casp3 select,Luc interf
C/C(=N\NC(=O)c1cccc(Cl)c1)C1C(=O)c2ccccc2C1=O,74*,-26,97*,26,12,92*,5,97*,101*,88*,81*
O=C(N/N=C/c1ccc(OC(=O)c2cccs2)cc1)c1cccc(F)c1,72*,1,16,17,-1,3,-9,-4,-4,25,4
CC(=O)OCC(=O)Nc1ccc([N+](=O)[O-])cc1Cl,6,5,7,12,-18,-2,nt,nt,nt,nt,nt
O=C(Nc1ccccc1)Nc1ccc2ncoc2c1,62*,-3,0,-10,-6,25,58*,53*,82*,67*,58*
COc1ccc(C(=O)Nc2ccccc2C(N)=O)cc1,37,-8,65*,-23,-1,5,22,19,68*,65*,53*
C/C(=N\NC(=O)c1cc(Br)ccc1O)c1ccccn1,56*,-17,87*,-88,0,78*,41,85*,84*,91*,29
Cc1ccc(/C=N/N=C/c2ccc(C)s2)s1,63*,-2,77*,22,5,41,42,60*,82*,29,46
CC(=O)c1ccc(OC2(C)CCN(Cc3cc4ccccc4[nH]3)C2)cc1 (stereo not given),nt,nt,nt,23,nt,nt,nt,nt,nt,nt,nt
O=C(Nc1ccc(C(=O)N2CCCCC2)cc1)Nc1cccc(Cl)c1,73*,10,67*,8,6,27,-7,-6,-4,29,4
CCCOc1ccc(F)cc1-c1cc(C(=O)NCc2cccs2)[nH]n1,nt,nt,nt,27,nt,nt,nt,nt,nt,nt,nt
C[C@H]1CN([C@@H](C)CO)C(=O)CCCn2cc(nn2)CO[C@@H]1CN(C)C(=O)NC1CCCCC1,nt,nt,nt,11,nt,nt,nt,nt,nt,nt,nt
CCOc1cccc(Cc2c[nH]c(=O)[nH]c2=O)c1,nt,nt,nt,11,nt,nt,nt,nt,nt,nt,nt
CC(C)[C@@H]1CC[C@@H](C)C[C@H]1O,nt,nt,nt,5,nt,nt,nt,nt,nt,nt,nt
O=C(NCC1CCCO1)c1ccc2c3n(nc2c1)-c1ccccc1CO3 (stereo not given),-3,-11,15,-184,8,11,nt,nt,nt,nt,nt
COc1cc(O)cc2cc3c(c(O)c12)C(=O)CC(C)(O)O3 (stereo not given),13,-95,58*,11,4,21,2,9,17,24,30
CCOC(=O)c1sc(NC(=O)Nc2ccccc2F)nc1C,93*,10,77*,-10,3,67*,17,23,62*,62*,16
Cc1[nH]n(-c2ccccc2)c(=O)c1Sc1ccc(Cl)cc1,6,-11,32,40,21,8,nt,nt,nt,nt,nt
O=C(c1ccco1)N1CCN(CCCCN2C(=O)c3ccccc3C2=O)CC1,15,-2,0,9,-2,-3,nt,nt,nt,nt,nt
C#CCOCCOCCOCCNc1nc(N2CCOCC2)nc(N2CCN(C(=O)CCCCCCCCCCNC(=O)Cn3cc(CCCCCN)nn3)CC2)n1,-3,28,-2,8,26,5,nt,nt,nt,nt,nt
CCOC(=O)c1ccc(-c2ccc(CO)o2)cc1,55*,14,65*,-272,3,29,60*,57*,86*,73*,64*
COC(=O)c1ccc(N=Nc2ccccc2)cc1,59*,-2,15,12,2,47,10,57*,86*,49,35
Cc1cc(=O)[nH]c(N/N=C/c2sccc2C)n1,56*,-8,64*,2,-1,23,41,39,79*,81*,49
O=C(Nc1ccc(F)cc1F)c1ccc2c(c1)OCCO2,89*,2,89*,3,9,78*,8,82*,98*,93*,56*
Cc1cc(C)c2c(c1)C(=O)/C(=C/c1ccc(C(=O)O)cc1)CC2,5,2,92*,10,7,75*,62*,51*,53*,58*,19
COc1ccc(-c2csc(NC(=O)c3ccccc3OC)c2C(=O)O)cc1OC,1,0,9,-154,8,-9,nt,nt,nt,nt,nt
SMILES,SENP7 block,UBC13 inh,SENP6 inh,SENP8 block-1,Apaf-1 inh,SENP8 block-2,SENP8 conf,SENP6 conf,SENP7 conf,Casp3 select,Luc interf
O=C(Nc1ccc(N2CCCC(O)C2)cc1)c1snc2c(=O)[nH]cnc12 (stereo not given),-4,-31,-9,6,-4,-1,nt,nt,nt,nt,nt
CCCCOc1ccc(CCC(=O)N/N=C/c2ccco2)cc1,-6,5,-8,2,4,-9,nt,nt,nt,nt,nt
CNC(=O)c1c(NC(=O)c2ccc(N3C(=O)CCC3=O)cc2)sc2c1CCCC2,-3,-2,-2,-263,-1,-8,nt,nt,nt,nt,nt
CC(=O)Nc1nc2ccc(NC(=O)c3ccco3)cc2s1,-8,-10,-6,-7,11,-14,nt,nt,nt,nt,nt
Cc1csc(NC(=O)c2cn3ccccc3n2)n1,85*,4,84*,-5,-12,70*,65*,86*,97*,95*,16
O=C(Nc1nc2ccsc2c(=O)s1)c1ccco1,77*,-3,72*,-86,-136,53*,79*,72*,94*,46,77*
COc1cc2nc(N(CCCN(C)C)C(=O)c3ccc(C(=O)c4ccccc4)cc3)sc2cc1OC,-1,27,-3,18,26,8,nt,nt,nt,nt,nt
COc1ccccc1N/C=C/c1onc(C)c1[N+](=O)[O-],99*,-352,99*,22,2,96*,84*,95*,96*,92*,11
CC(OC(=O)c1ccc([N+](=O)[O-])s1)C(=O)Nc1ncc(Cl)cc1Cl (stereo not given),25,12,60*,19,34,62*,14,23,5,-6,-5
CC1(C(=O)O)CCCN(C(=O)c2ccc3c(c2)C(C)(C)CCC3(C)C)C1 (stereo not given),nt,nt,nt,14,nt,nt,nt,nt,nt,nt,nt
COc1ncc(-c2ccc(N3C(c4ccsc4)=Cc4ccc(F)cc4C3CC(C)=O)cc2)cn1 (stereo not given),nt,nt,nt,-392,nt,nt,nt,nt,nt,nt,nt

# Screens deposited in PubChem BioAssay by Sanford-Burnham Center for Chemical Genomics.
